Shown are actives, neighbours in structure and some others; about 1.7% of the full set was active somewhere.
CSC inhib: cancer stem cell viability inhibitors, primary screen, luminescence; 1.1% of 300,000 active; cancer stem cell-like cells viability; inhibition, % at 7.5 µM; in the data active = inhibition above about 75%; inconclusive = no clear call, values can overlap the other calls; tested in HMLE shEcad cells
PglD inh: C. jejuni PglD acetyltransferase inhibitors, primary screen, biochemical, DTNB colorimetric, single point; purified PglD enzyme, DTNB colorimetric CoA detection; inhibition, % at 12.5 µM; 0.098% of 360,000 active; AID 602405, 2012; in the data active = inhibition above about 16%, passing the limit was not always enough; inconclusive = no clear call, values can overlap the other calls
SKKanGAS inh: S. pyogenes SKKanGAS growth inhibitors in kanamycin, primary screen, streptokinase expression inhibitor project, SKKanGAS strain, BacTiter-Glo luminescence. 6 h. AID 1662, 2009. 1.3% of 300,000 active. inhibition, % at 7.5 µM;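 active = mean replicate score, as percent of positive control median, at least 50; inconclusive = mean below 50 but one replicate at or above 50; inactive = mean and every replicate below 50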;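 note: strain carries kanamycin resistance gene driven by streptokinase promoter and grows in 40 µg/ml kanamycin; loss of luminescence reflects streptokinase promoter inhibition or plain growth inhibition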
Rtt109 Vps75: inhibitors of C. albicans Rtt109/Vps75 HAT, primary screen, biochemical, ThioGlo CoA-SH fluorescence, plate reader | purified Rtt109/Vps75, 4 h | 0.16% of 330,000 active | inhibition, % at 34.9 µM | Histone acetyltransferase RTT109 (Candida albicans (strain SC5314 / ATCC MYA-2876)), …;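 active = inhibition of at least 50% in every replicate; inconclusive = best replicate reaches 50% inhibition but some replicates fall short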
Target sequence (Q5AAJ8 whole entry, looked up): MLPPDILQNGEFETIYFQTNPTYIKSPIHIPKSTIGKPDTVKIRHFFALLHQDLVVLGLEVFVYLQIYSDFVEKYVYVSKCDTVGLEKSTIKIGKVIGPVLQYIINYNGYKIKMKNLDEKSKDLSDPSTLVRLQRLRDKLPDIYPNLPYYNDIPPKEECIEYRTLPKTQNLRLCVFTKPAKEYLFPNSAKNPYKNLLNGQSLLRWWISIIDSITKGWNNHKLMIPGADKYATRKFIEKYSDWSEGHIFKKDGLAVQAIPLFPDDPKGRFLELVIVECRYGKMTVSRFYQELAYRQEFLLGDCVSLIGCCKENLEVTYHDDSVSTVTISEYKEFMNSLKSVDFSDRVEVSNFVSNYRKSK
FN deposit inh: inhibitors of fibronectin matrix deposition, primary screen, AH1F cells, Alexa488-fibronectin fluorescence, plate reader; AH1F fibroblasts, overnight; inhibition, % at 12.6 µM; 0.086% of 350,000 active; AID 743247, 2014;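 active = mean inhibition across replicates of 30% or more, regardless of how many single replicates reach that level; inconclusive = mean under 30% yet at least half of replicates reach 30%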
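Schedule: 1 h cell adhesion before compound, then overnight fibronectin incubation; test system: AH1F fibroblast monolayer depositing Alexa488-labelled fibronectin into matrix; quantity: 10000 AH1F cells per well; probe or stimulus: fluorescent fibronectin at 24 nM final; signal: fluorescence, ex 485 nm, em 525 nm; evaluation: percent inhibition as loss of matrix-bound fibronectin fluorescence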
PfHsp90 set2: growth inhibition of PfHsp90-expressing yeast, primary screen, antimalarial PfHsp90 inhibitor project, S. cerevisiae, BacTiter-Glo luminescence, single point, set 2; BacTiter-Glo ATP, 48 h; yeast lacking PDR1 and PDR3 efflux regulators; AID 504621, 2011; 0.32% of 310,000 active; inhibition, % at 9.4 µM;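 active = every replicate shows inhibition above about 80%, whatever the replicate mean, limit read from the data; inconclusive = mean inhibition reaches the set limit but some replicate falls short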
A number is an active result; – = inactive; ? = inconclusive; · = no result shown.

SMILES | CSC inhib | PglD inh | SKKanGAS inh | Rtt109 Vps75 | FN deposit inh | PfHsp90 set2
C[C@H](CO)N1C[C@H](C)[C@H](CN(C)Cc2ccccc2)Oc2cc(C#CCN(C)C)ccc2S1(=O)=O | · | – | · | · | · | ·
Cc1cc(C)c2c(n1)sc1c(=O)n(CC(=O)c3ccccc3)cnc12 | – | · | 93.1 | – | – | –
COc1ccc(NC(=O)Nc2ccc3c(c2)C(=O)N([C@@H](C)CO)C[C@@H](C)[C@H](CN(C)CC2CCCCC2)O3)cc1 | · | – | · | · | · | ·
C/C=C/c1ccc([C@H]2[C@@H](CO)N(Cc3ccccc3)[C@H]2CNC(=O)C2CC2)cc1 | · | · | · | · | – | ·
Cc1ccc(NC(=S)NC(=O)c2ccc(-c3ccc(Cl)cc3)o2)c(O)c1 | – | · | 68 | – | – | –
O=C(Nc1nc(-c2ccccn2)cs1)C1CC1 | – | – | 50.6 | – | – | –
CO[C@@H]1CN(C)C(=O)c2cc(NS(C)(=O)=O)ccc2OC[C@@H](C)N(CC2CCOCC2)C[C@H]1C | · | – | · | · | – | ·
CCOC(=O)c1cnn(-c2nc3c(C)cccc3s2)c1C(F)(F)F | – | – | 88 | – | · | –
CC(C)CC(=O)Nc1ccc(C(=O)NNC(=S)NC(=O)C2CCCCC2)cc1 | – | – | 93 | – | · | –
O=S(=O)(c1ccc(Cl)cc1)N1CCN(c2ncccn2)CC1 | – | · | – | 64 | – | –
CC(C)NC(=O)N(C)C[C@H]1Oc2c(NC(=O)C3CCCCC3)cccc2C(=O)N([C@@H](C)CO)C[C@@H]1C | · | – | · | · | · | ·
O=C(C[C@@H]1C[C@@H]2c3cc(NS(=O)(=O)c4ccc(F)cc4)ccc3O[C@@H]2[C@H](CO)O1)NCc1cccc(F)c1 | · | – | · | · | – | ·
Cc1ccc(-n2cc3c(-c4cccc(Br)c4)nnc(C)c3n2)cc1 | – | – | 64 | – | – | –
CCCCNc1c(-c2cccc(-c3ccc(OC)cc3)c2)nc2ccc(C)cn12 | 114 | – | 63 | – | – | –
O=C1N[C@H](Cc2ccccc2)COCc2cnnn2CC[C@@H]1Cc1cccc(F)c1 | · | · | · | · | – | ·
Cc1onc(-c2ccccc2)c1C(=O)NNC(=O)c1ccccc1Br | – | – | · | – | – | –
CSc1nc2nccc(-c3ccc(-c4ccccc4)cc3)n2n1 | – | – | 72 | – | · | –
COc1cc([N+](=O)[O-])cc(/C=N\NC(=O)C2COc3ccccc3O2)c1O (centres undefined) | – | · | 104 | – | – | –
O=C(NCCCCc1ccccc1)c1ccccc1 | – | · | – | – | – | –
O=C(C[C@H]1CC[C@@H](NC(=O)c2ccccc2)[C@@H](CO)O1)Nc1ccc(-c2ccccc2)cc1 | · | – | · | · | – | ·
CC1=NOC(=O)/C1=C\c1ccc(-c2ccc(Br)cc2)o1 | · | · | – | – | – | 105
CCOC(=O)C1CCN(C(=O)c2ccc3c(c2)NC(=O)/C(=C\c2ccc(C)cc2)S3)CC1 | – | – | 69 | – | – | –
CN(C)C(=O)c1cccc(-c2ccccc2[C@@H]2[C@@H](C#N)N(C(=O)C3CCCC3)[C@@H]2CO)c1 | · | · | · | · | – | ·
C[C@H]1CN([C@@H](C)CO)C(=O)c2ccccc2-c2ccccc2CO[C@@H]1CN(C)C(=O)c1ccncc1 | · | · | · | · | – | ·
c1ccc(/N=C2\N=C(Nc3ccccn3)c3ccccc32)nc1 | – | – | 60.4 | – | – | –
SMILES | CSC inhib | PglD inh | SKKanGAS inh | Rtt109 Vps75 | FN deposit inh | PfHsp90 set2
CNC(=O)c1cc(C(=O)c2ccc(Cl)cc2)c[nH]1 | · | – | – | – | – | –
COCc1cn(CC[C@@H]2CC[C@H](NC(=O)Nc3ccc4c(c3)OCO4)[C@H](CO)O2)nn1 | · | – | · | · | – | ·
O=C(/C=C/c1ccc(F)cc1)c1ccccc1Br | 108 | · | – | – | – | –
O=c1ccc2cc3c([nH]c4ccc(Br)cc43)oc-2c1O | – | – | – | 129 | – | –
COc1cccc(NC(=O)N[C@@H]2CC[C@@H](CC(=O)Nc3ccc(-c4ccccc4)cc3)O[C@H]2CO)c1 | · | – | · | · | – | ·
COc1cccc(/C=N/NC(=O)c2ccc3nc[nH]c3c2)c1O | – | – | – | – | – | –
C[C@@H]1CCCCO[C@H](CN(C)Cc2ccccc2)[C@H](C)CN([C@@H](C)CO)C(=O)c2cc(NC(=O)Nc3ccccc3)ccc2O1 | · | – | · | · | – | ·
CNC[C@H]1Oc2ccc(NC(=O)NC(C)C)cc2CC(=O)N(C)C[C@H]1C | · | · | · | · | – | ·
C=C(C)CNC(=S)NNC(=O)CCn1c2ccc(Cl)cc2c2cc(Cl)ccc21 | 102.2 | · | 73.7 | · | – | –
CN(C)C(=O)C[C@H]1CC[C@@H]2[C@H](COC[C@H](O)CN2C(=O)C2CC2)O1 | · | – | · | · | – | ·
C[C@H]1CN([C@@H](C)CO)C(=O)c2cc(C#CC3(O)CCCC3)cnc2O[C@@H]1CN(C)C(=O)Nc1ccc2c(c1)OCO2 | · | – | · | · | · | ·
CC(C)COC(=O)c1ccc2c(c1O)C(=O)c1ccccc1C2=O | – | · | 90 | – | – | –
CCOC(=O)c1ccc(NC(=O)Nc2ccon2)cc1 | 78 | · | – | – | – | –
Cc1cc(N2C(=O)C(O)=C(C(=O)c3cc4ccccc4o3)C2c2ccc(Cl)cc2)no1 (centres undefined) | – | – | – | – | – | –
COc1ccc(S(=O)(=O)Nc2ccc3c(c2)C(=O)N([C@@H](C)CO)C[C@H](C)[C@@H](CN(C)C(=O)Nc2ccc(F)cc2)O3)cc1 | · | – | · | · | · | ·
Cc1nnc(-c2ccc(Oc3ccc(Br)cc3)c([N+](=O)[O-])c2)o1 | 139.1 | · | – | – | – | –
CCN1CCN(Cc2ccc(NC(=O)c3cc(NC(=O)c4ccno4)cc(OC)c3)cc2C(F)(F)F)CC1 | – | – | – | – | – | –
Cc1ccc(-n2nnnc2Sc2ccc(S(=O)(=O)NCCN(C)C)cc2[N+](=O)[O-])cc1 | 99 | – | – | – | – | –
CCN(CC)CC(=O)Nc1sc(C)cc1C(=O)c1ccccc1 | – | – | – | – | – | –
O=C(COc1cccc(Cl)c1)Nc1ccccc1N1CCCCC1 | – | – | 66 | – | – | ·
CCNC(=O)C[C@@H]1CC[C@H]2[C@@H](COC[C@H](O)CN2C(=O)Nc2c(C)noc2C)O1 | · | – | · | · | – | ·

High-throughput results as filed in PubChem.
